Source: ChEMBL document CHEMBL3751731, “Ferulic acid-carbazole hybrid compounds: Combination of cholinesterase inhibition, antioxidant and neuroprotection as multifunctional anti-Alzheimer agents” (Bioorg Med Chem, 2016)
The source made the active and inactive calls. The rule behind the calls is not given here.

Tests used:
[1] = Antioxidant activity assessed as DPPH radical scavenging activity at 10 uM after 4 hrs by UV spectrophotometric analysis; format: physicochemical
In short: (§1)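 DPPH radical at 0.1 mM in ethanol. Test compounds were in ethanol at 1–100 µM (1, 2, 10, 50, 100). Mixture lines used an equimolar (1:1) blend with ferulic acid. Absorbance was read at 517 nm before addition (Abs0) and after 4 h once stable (Abst). Scavenging % = (1 − Abst/Abs0) × 100.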

[2] = Antioxidant activity assessed as DPPH radical scavenging activity at 50 uM after 4 hrs by UV spectrophotometric analysis; format: physicochemical; in short: as §1
Acetylcholinesterase [3] = biological target: Acetylcholinesterase (Electrophorus electricus, UniProt O42275); assay: Inhibition of electric eel AChE using ATC as substrate preincubated for 5 mins followed by substrate addition measured after 2 mins by Ellman's assay
Chain of Acetylcholinesterase (Electrophorus electricus, UniProt O42275) (O42275 whole entry): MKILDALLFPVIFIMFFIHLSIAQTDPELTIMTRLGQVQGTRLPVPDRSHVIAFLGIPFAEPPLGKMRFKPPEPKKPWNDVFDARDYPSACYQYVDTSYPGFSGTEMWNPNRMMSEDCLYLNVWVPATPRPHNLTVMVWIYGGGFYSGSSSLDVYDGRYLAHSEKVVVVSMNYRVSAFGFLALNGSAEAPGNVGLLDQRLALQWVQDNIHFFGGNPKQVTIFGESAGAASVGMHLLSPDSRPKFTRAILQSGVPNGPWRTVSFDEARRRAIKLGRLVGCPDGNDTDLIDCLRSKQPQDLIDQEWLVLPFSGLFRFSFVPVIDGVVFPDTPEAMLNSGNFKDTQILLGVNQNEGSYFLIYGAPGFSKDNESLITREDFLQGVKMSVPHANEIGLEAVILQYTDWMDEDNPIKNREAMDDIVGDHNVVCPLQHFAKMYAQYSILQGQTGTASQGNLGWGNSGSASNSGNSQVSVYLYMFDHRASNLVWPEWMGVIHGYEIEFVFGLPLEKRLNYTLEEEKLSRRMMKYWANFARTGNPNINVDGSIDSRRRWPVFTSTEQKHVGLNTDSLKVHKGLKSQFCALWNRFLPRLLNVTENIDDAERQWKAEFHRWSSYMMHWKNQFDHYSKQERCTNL

[4] = Antioxidant activity assessed as galvinoxyl radical scavenging activity at 2 uM after 19 hrs by UV spectrophotometric analysis; format: physicochemical
In short: (§2)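 Galvinoxyl radical at 2 µM in ethanol, with compounds in ethanol at 1, 2, 10, 50 or 100 µM. Mixture lines used an equimolar (1:1) blend with ferulic acid. A428 was recorded before addition and after 19 h once stable. Percent radical scavenged = (1 − Abst/Abs0) × 100.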

Acetylcholinesterase [5] = biological target: Acetylcholinesterase (Homo sapiens, UniProt P22303); assay: Inhibition of human AChE using ATC as substrate preincubated for 5 mins followed by substrate addition measured after 2 mins by Ellman's assay
Chain of Acetylcholinesterase (Homo sapiens, UniProt P22303) (P22303 whole entry): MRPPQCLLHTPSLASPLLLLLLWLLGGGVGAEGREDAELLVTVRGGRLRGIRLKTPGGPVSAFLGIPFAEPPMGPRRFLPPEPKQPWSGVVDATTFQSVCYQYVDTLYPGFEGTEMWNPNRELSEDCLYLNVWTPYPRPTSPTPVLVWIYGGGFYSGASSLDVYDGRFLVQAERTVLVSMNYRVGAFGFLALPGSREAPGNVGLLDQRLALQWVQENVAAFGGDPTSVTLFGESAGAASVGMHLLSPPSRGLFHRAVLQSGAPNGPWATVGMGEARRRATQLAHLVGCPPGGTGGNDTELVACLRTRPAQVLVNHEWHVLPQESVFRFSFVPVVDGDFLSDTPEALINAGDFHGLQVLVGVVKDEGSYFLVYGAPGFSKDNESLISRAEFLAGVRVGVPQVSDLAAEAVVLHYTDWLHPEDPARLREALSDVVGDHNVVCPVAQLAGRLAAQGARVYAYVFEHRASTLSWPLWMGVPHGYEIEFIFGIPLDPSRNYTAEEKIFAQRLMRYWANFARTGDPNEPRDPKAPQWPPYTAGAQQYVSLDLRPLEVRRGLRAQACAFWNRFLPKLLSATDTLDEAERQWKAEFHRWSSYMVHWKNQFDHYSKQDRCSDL
In short: (§3)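 Ellman's method with DTNB chromogen, acetylthiocholine (AChE) or butyrylthiocholine (BChE) iodide substrate, in potassium phosphate buffer pH 8.0 (KOH-adjusted). Compounds were diluted from ethanol stocks, with a top final concentration of 10^-4 M. At least five concentrations (normally 10^-4–10^-9 M) were run, each in triplicate, read at 412 nm at 25 °C. IC50 values are from inhibition curves, as means of at least three determinations.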

Cholinesterase [6] = biological target: Cholinesterase (Equus caballus, UniProt P81908); assay: Inhibition of equine BChE using BTC as substrate preincubated for 5 mins followed by substrate addition measured after 2 mins by Ellman's assay
Chain of Cholinesterase (Equus caballus, UniProt P81908) (P81908 whole entry): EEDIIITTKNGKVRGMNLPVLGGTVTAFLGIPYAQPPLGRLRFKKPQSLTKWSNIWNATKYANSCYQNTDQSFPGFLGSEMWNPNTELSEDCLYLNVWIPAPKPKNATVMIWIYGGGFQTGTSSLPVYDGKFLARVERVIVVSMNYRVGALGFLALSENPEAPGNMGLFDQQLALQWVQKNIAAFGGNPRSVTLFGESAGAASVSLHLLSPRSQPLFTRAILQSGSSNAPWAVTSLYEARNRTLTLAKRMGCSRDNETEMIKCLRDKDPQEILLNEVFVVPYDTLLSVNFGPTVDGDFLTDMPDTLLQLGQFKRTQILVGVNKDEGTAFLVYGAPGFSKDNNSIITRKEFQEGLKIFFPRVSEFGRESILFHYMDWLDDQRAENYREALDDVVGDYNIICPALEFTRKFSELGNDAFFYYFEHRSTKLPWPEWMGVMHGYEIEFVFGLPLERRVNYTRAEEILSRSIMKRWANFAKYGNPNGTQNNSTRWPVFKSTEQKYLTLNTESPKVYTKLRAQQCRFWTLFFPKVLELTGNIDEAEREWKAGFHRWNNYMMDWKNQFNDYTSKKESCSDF

[7] = Antioxidant activity assessed as galvinoxyl radical scavenging activity at 1 uM after 19 hrs by UV spectrophotometric analysis; format: physicochemical; in short: as §2
[8] = Antioxidant activity assessed as DPPH radical scavenging activity at 100 uM after 4 hrs by UV spectrophotometric analysis; format: physicochemical; in short: as §1
[9] = Antioxidant activity assessed as galvinoxyl radical scavenging activity at 10 uM after 19 hrs by UV spectrophotometric analysis; format: physicochemical; in short: as §2
Cholinesterase [10] = biological target: Cholinesterase (Homo sapiens, UniProt P06276); assay: Inhibition of human BChE using BTC as substrate preincubated for 5 mins followed by substrate addition measured after 2 mins by Ellman's assay; in short: as §3
Chain of Cholinesterase (Homo sapiens, UniProt P06276) (P06276 whole entry): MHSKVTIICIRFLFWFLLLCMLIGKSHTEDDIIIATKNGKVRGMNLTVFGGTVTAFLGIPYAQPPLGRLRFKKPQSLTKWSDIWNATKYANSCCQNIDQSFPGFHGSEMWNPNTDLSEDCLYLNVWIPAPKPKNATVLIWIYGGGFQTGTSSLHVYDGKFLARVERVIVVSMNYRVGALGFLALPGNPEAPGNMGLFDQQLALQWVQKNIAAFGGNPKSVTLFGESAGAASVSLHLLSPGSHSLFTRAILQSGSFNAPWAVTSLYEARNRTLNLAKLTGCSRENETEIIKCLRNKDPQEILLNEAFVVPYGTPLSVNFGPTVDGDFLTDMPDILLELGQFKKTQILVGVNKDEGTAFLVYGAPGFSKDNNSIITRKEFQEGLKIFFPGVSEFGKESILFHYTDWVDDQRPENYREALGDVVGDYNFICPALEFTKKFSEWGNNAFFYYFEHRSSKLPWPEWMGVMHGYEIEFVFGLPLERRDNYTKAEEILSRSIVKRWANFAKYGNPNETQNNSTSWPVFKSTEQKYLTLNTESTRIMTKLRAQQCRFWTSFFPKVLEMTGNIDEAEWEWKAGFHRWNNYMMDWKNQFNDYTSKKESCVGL

[11] = Antioxidant activity assessed as galvinoxyl radical scavenging activity at 50 uM after 19 hrs by UV spectrophotometric analysis; format: physicochemical; in short: as §2
[12] = Antioxidant activity assessed as DPPH radical scavenging activity at 1 uM after 4 hrs by UV spectrophotometric analysis; format: physicochemical; in short: as §1
[13] = Antioxidant activity assessed as galvinoxyl radical scavenging activity at 100 uM after 19 hrs by UV spectrophotometric analysis; format: physicochemical; in short: as §2
[14] = Antioxidant activity assessed as DPPH radical scavenging activity at 2 uM after 4 hrs by UV spectrophotometric analysis; format: physicochemical; in short: as §1
[15] = Cytotoxicity against rat PC12 cells at 0.1 to 50 uM incubated for 24 hrs by MTT assay; format: cell-based; conditions: pc-12, 24 h
In short: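 PC12 cells were grown in F-12 with 10% FBS and penicillin/streptomycin at 37 °C, 5% CO₂, seeded at 2000 cells/well and grown 24 h. Compounds were added from DMSO (final <0.5%) for 24 h. MTT (5 mg/mL) was added for 4 h, formazan dissolved in DMSO and A540 read after cell-free blank subtraction. Viability is % of control; three independent trials, mean ± SEM.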

PC-12 [16] = assay: Neuroprotective effect in rat PC12 cells assessed as alleviation of H2O2 -induced toxicity after 24 hrs by MTT assay; format: functional, cell-based
In short: (§4)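 PC12 cells (F-12, 10% FBS, 37 °C, 5% CO₂; 2000 cells/well, 24 h pre-culture) were co-treated with compound (0.1, 1, 10, 50; DMSO <0.5%) and H₂O₂ for 24 h. The mixture line used a 1:1 molar blend with ferulic acid. MTT for 4 h, formazan dissolved in DMSO, A540, blank-subtracted. Viability is % of control; three independent trials, mean ± SEM.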

PC-12 [17] = assay: Neuroprotective effect in rat PC12 cells assessed as alleviation of amyloid beta42-induced toxicity after 24 hrs by MTT assay; format: functional, cell-based
In short: (§5)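 Aβ42 was dissolved in hexafluoroisopropanol, dried to a film, taken up in F-12 and held at 4 °C for 24 h. PC12 cells (2000/well, 24 h pre-culture) were co-treated with this Aβ42 and compound (0.1–50; DMSO <0.5%) for 24 h. The mixture line used a 1:1 blend with ferulic acid. MTT for 4 h, A540; % of control, three independent trials, mean ± SEM.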

[18] = Antioxidant activity assessed as DPPH radical scavenging activity at 2 uM after 4 hrs by UV spectrophotometric analysis in presence of ferulic acid; format: physicochemical; in short: as §1
[19] = Antioxidant activity assessed as galvinoxyl radical scavenging activity at 1 uM after 19 hrs in presence of ferulic acid by UV spectrophotometric analysis; format: physicochemical; in short: as §2
[20] = Antioxidant activity assessed as DPPH radical scavenging activity at 100 uM after 4 hrs by UV spectrophotometric analysis in presence of ferulic acid; format: physicochemical; in short: as §1
[21] = Antioxidant activity assessed as galvinoxyl radical scavenging activity at 10 uM after 19 hrs in presence of ferulic acid by UV spectrophotometric analysis; format: physicochemical; in short: as §2
[22] = Antioxidant activity assessed as DPPH radical scavenging activity at 10 uM after 4 hrs by UV spectrophotometric analysis in presence of ferulic acid; format: physicochemical; in short: as §1
[23] = Antioxidant activity assessed as galvinoxyl radical scavenging activity at 2 uM after 19 hrs in presence of ferulic acid by UV spectrophotometric analysis; format: physicochemical; in short: as §2
[24] = Antioxidant activity assessed as DPPH radical scavenging activity at 1 uM after 4 hrs by UV spectrophotometric analysis in presence of ferulic acid; format: physicochemical; in short: as §1
PC-12 [25] = assay: Neuroprotective effect in rat PC12 cells assessed as alleviation of H2O2-induced toxicity at 1:1 compound to ferulic acid molar ratio after 24 hrs by MTT assay; format: functional, cell-based; in short: as §4
[26] = Antioxidant activity assessed as galvinoxyl radical scavenging activity at 100 uM after 19 hrs in presence of ferulic acid by UV spectrophotometric analysis; format: physicochemical; in short: as §2
[27] = Antioxidant activity assessed as DPPH radical scavenging activity at 50 uM after 4 hrs by UV spectrophotometric analysis in presence of ferulic acid; format: physicochemical; in short: as §1
[28] = Antioxidant activity assessed as galvinoxyl radical scavenging activity at 50 uM after 19 hrs in presence of ferulic acid by UV spectrophotometric analysis; format: physicochemical; in short: as §2
PC-12 [29] = assay: Neuroprotective effect in rat PC12 cells assessed as alleviation of amyloid beta 42-induced toxicity at 1:1 compound to ferulic acid molar ratio after 24 hrs by MTT assay; format: functional, cell-based; in short: as §5

| Structure (SMILES) | Activity [1] [%] | Activity [2] [%] | IC50 (Acetylcholinesterase [3]) [µM] | Activity [4] [%] | IC50 (Cholinesterase [6]) [µM] | Activity [7] [%] | Activity [8] [%] | Activity [9] [%] | Activity [11] [%] | Activity [12] [%] | Activity [13] [%] | Activity [14] [%] | other results |
| --- | --- | --- | --- | --- | --- | --- | --- | --- | --- | --- | --- | --- | --- |
| COc1cc(/C=C/C(=O)N(Cc2cccc3[nH]c4ccccc4c23)C(C)C)ccc1O | 68.9 | 84.5 | 11.1 | 55.2 | 12.7 | 24.1 | 90.9 | 68 | 87.5 | 44.1 | 90.8 | 56.2 | IC50 (Acetylcholinesterase [5]): 22 µM; IC50 (Cholinesterase [10]): 9 µM |
| COc1cc(/C=C/C(=O)O)ccc1O [FERULATE] | 63.1 | 72 |  | 15.8 |  | 6.6 | 92.2 | 33.7 | 52.2 | 30.3 | 79 | 44.4 |  |
| CCN(Cc1cccc2[nH]c3ccccc3c12)C(=O)/C=C/c1ccc(O)c(OC)c1 | 55 | 82.8 | 18 | 40.1 | 13.8 | 24.7 | 86.3 | 55 | 82.8 | 24.7 | 86.3 | 40.1 |  |
| CC(C)NCc1cccc2[nH]c3ccccc3c12 |  |  | 21.6 |  | 8.9 |  |  |  |  |  |  |  | IC50 (Acetylcholinesterase [5]): 18 µM; IC50 (Cholinesterase [10]): 8.1 µM |
| CCN(Cc1cccc2[nH]c3cc(Cl)ccc3c12)C(=O)/C=C/c1ccc(O)c(OC)c1 | 66 | 77.3 | 1.9 | 22.4 | 3.1 | 8.3 | 91.9 | 38.1 | 57 | 41.8 | 83.2 | 49.1 | IC50 (Acetylcholinesterase [5]): 6.9 µM; IC50 (Cholinesterase [10]): 2.8 µM; Activity [15]: Non-toxic; Activity (PC-12 [16]): Dose-dependent effect; Activity (PC-12 [17]): Dose-dependent effect |
| COc1cc(/C=C/C(=O)N(Cc2cccc3[nH]c4ccccc4c23)C2CCCCC2)ccc1O | 63.1 | 72 | > 100 | 12.4 | 22 | 3.3 | 89.2 | 23.1 | 42 | 30.3 | 87.2 | 52.4 |  |
| COc1cc(/C=C/C(=O)N(Cc2cccc3[nH]c4ccccc4c23)C2CCCC2)ccc1O | 66.6 | 85.7 | > 100 | 54.5 | 31.6 | 25.9 | 90.3 | 66.6 | 85.7 | 25.9 | 90.3 | 54.5 |  |
| COc1ccc2c(c1)[nH]c1cccc(CN(Cc3ccccc3)C(=O)/C=C/c3ccc(O)c(OC)c3)c12 |  |  | > 100 |  |  |  |  |  |  |  |  |  |  |
| CCN(Cc1cccc2[nH]c3cc(OC)ccc3c12)C(=O)/C=C/c1ccc(O)c(OC)c1 | 71.3 | 86.4 | 61.6 | 29.2 | 19.8 | 11.1 | 94.9 | 40.3 | 78.2 | 33.1 | 91.9 | 59.2 |  |
| COc1ccc2c(c1)[nH]c1cccc(CN(C(=O)/C=C/c3ccc(O)c(OC)c3)C3CCCCC3)c12 | 50.9 | 82 | > 100 | 40.9 | 20.5 | 25.6 | 88.6 | 50.9 | 72 | 38.6 | 88.6 | 47.9 |  |
| CCNCc1cccc2[nH]c3cc(Cl)ccc3c12 |  |  | 2.1 |  | 1.9 |  |  |  |  |  |  |  | Activity [18]: 44.7%; Activity [19]: 11%; IC50 (Acetylcholinesterase [5]): 5.1 µM; Activity [20]: 93.2%; Activity [21]: 30.1%; Activity [22]: 60.1%; Activity [23]: 14.7%; Activity [24]: 31.6%; Activity (PC-12 [25]): Active; Activity [26]: 83.2%; Activity [27]: 71.4%; Activity [28]: 51.4%; IC50 (Cholinesterase [10]): 7.9 µM; Activity (PC-12 [29]): inactive |
| COc1cc(/C=C/C(=O)N(Cc2ccccc2)Cc2cccc3[nH]c4ccccc4c23)ccc1O |  |  | > 100 |  |  |  |  |  |  |  |  |  |  |
| COc1ccc2c(c1)[nH]c1cccc(CN(C(=O)/C=C/c3ccc(O)c(OC)c3)C3CCCC3)c12 | 67.4 | 86.8 | 88.2 | 24 | 25.9 | 14.8 | 90.4 | 37.4 | 66.8 | 34.8 | 87.4 | 54 |  |
| COc1ccc2c(c1)[nH]c1cccc(CN(C(=O)/C=C/c3ccc(O)c(OC)c3)C(C)C)c12 | 68.2 | 72.9 | 58.2 | 8 | 13.9 | 1.1 | 98 | 23.4 | 51.7 | 45.1 | 87.2 | 55 |  |
